HTR1E antagonist – 5-HT1E (human) receptor antagonism | CHO 5-HT1E Ga15 NFAT-bla reporter, FRET, antagonist | inhibition, % at 6 µM | actives 0.99% (n = 65,000);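 active = inhibition above a set limit, the mean inhibition across every tested compound plus 3 SD, cut at about 29% in these data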;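 also: signal is the 460 over 535 nm emission ratio of beta-lactamase substrate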
5-HT1A blocker – 5-HT1a (human) receptor antagonism; P08908; inhibition, % at 10 µM; CHO 5-HT1a Ga15 NFAT-bla reporter, antagonist mode; actives 0.68% (n = 62,000);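 active = inhibition above the mean of all tested compounds plus 3 SD, cut at about 43% in these data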;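 also: receptor stimulated by 5-CT agonist at 100 nM near EC80; beta-lactamase reporter measured by ratiometric fluorescence of a cleavable substrate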
HTR1E agonist – 5-HT1E (human) receptor agonism; CHO 5-HT1E Ga15 NFAT-bla reporter, FRET; 0% DMSO wells, 100% control agonist wells; activation, % at 6 µM; actives 0.69% (n = 65,000); AID 574;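 active = activation above a set limit, the screen-wide mean activation plus 3 SD, cut at about 8.5% in these data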
S1P1 ag-PAM – S1P1 (human) agonism or agonism potentiation | P21453 | actives 0.57% (n = 56,000) | activation, % at 9.5 µM | S1P1 CRE-bla cells, forskolin, beta-lactamase FRET, potentiator mode; S1P1 agonist co-added at EC20, 2 nM; 100% = saturating reference agonist, 0% = basal | AID 449;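 active = activation above a cutoff set at the mean activation of all tested compounds plus 3 SD, cut at about 54% in these data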;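 also: forskolin at 4 µM as EC80 and the EC20 agonist is SEW2871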
S1P3 agonist – agonists of human S1P3 receptor | Q99500 | activation, % at 4.5 µM | S1P3 NFAT-BLA reporter cells, agonism, FRET ratio; relative to 1 µM S1P, basal subtracted | actives 0.1% (n = 60,000);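 active = activation above the screen-wide mean plus 3 SD, cut at about 4.5% in these data, passing the limit was not always enough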
Target sequence (Q99500 whole entry, looked up): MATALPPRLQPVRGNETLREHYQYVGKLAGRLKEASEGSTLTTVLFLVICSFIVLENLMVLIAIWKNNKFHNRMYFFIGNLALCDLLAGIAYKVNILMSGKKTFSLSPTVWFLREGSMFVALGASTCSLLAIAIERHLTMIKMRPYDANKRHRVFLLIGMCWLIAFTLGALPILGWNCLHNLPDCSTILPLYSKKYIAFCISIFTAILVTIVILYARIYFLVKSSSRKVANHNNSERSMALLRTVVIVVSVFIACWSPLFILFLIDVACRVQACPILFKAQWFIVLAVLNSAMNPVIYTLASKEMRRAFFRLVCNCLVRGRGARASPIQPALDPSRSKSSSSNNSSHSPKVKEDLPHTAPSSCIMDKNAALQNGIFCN
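Measure – % activation relative to 1 µM S1P (100%), per plate · System – stable CHO line with human S1P3, Gα16, NFAT-BLA reporter · Timing – cells plated overnight, compound 4 h 37 °C, substrate 2 h RT · Technique – fluorescent BLA substrate, ex 405 nm, em 460/535 nm ratio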
5HT1a ag – activates the human 5-HT1a serotonin receptor; P08908; CHO 5-HT1a Ga15 NFAT-bla reporter, FRET ratio; 0% basal, 100% maximal reference agonist; activation, % at 10 µM; actives 0.56% (n = 65,000);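 active = activation above the screen-wide mean activation plus 3 SD, cut at about 19% in these data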
Hits are given with their value; – = inactive; · = no result given. Shown are actives, neighbours in structure and some others; about 2.9% of the full set was active somewhere.

SMILES	HTR1E antagonist	5-HT1A blocker	HTR1E agonist	S1P1 ag-PAM	S1P3 agonist	5HT1a ag
CC(C)Oc1ccc(C(=O)Nc2ccc(N3CCCC3)cc2)cc1	–	–	–	–	–	50
CCc1ccc(S(=O)(=O)NCc2csc(-c3ccccc3)n2)s1	–	–	–	–	–	–
Cc1ccc(-c2cc(-c3ccc(C)o3)nc(N)c2C#N)cc1	–	–	–	–	–	–
O=C(Nc1ccccc1NC(=O)c1c(F)c(F)c(F)c(F)c1F)c1c(F)c(F)c(F)c(F)c1F	30	–	–	–	–	–
O=C(Nc1ccc(N2CCCC2)c(Cl)c1)c1ccc(Br)o1	–	–	–	97	–	–
CC(C)c1nc2sc3c(NCc4ccco4)ncnc3c2c2c1COC(C)(C)C2	56	–	–	·	·	–
O=C(Nc1ccccc1N1CCCC1)c1ccc(Br)o1	–	–	–	–	–	–
CC1(C)Cc2c(C#N)c(NCc3ccco3)nc(-c3ccco3)c2CO1	–	·	11	–	–	54
COc1ccc(-c2nnn(CC(=O)Nc3sc4c(c3C#N)CCCC4)n2)cc1	–	–	–	–	–	–
O=C(CSc1ccc2nnc(-c3ccccn3)n2n1)NCc1ccco1	–	–	–	–	–	–
COc1ccc(S(=O)(=O)Nc2cc(Cl)ccc2OC)cc1	30	–	–	–	–	–
CCOc1cccc(-c2nnc3sc(C4CCCCC4)nn23)c1	–	·	–	–	–	–
COc1ccc(OC)c(NS(=O)(=O)c2ccc(N3CCCC3=O)cc2)c1	48	·	–	–	–	–
COc1ccc(-n2nc3c(c2NC(=O)c2cc4ccccc4oc2=O)CS(=O)(=O)C3)cc1	–	–	–	·	·	–
O=C(Nc1ccc(-c2nc3ncccc3o2)cc1)c1ccco1	–	–	–	·	–	–
COc1cccc(C(=O)Cn2c(N3CCCCC3)nc3c2c(=O)n(C)c(=O)n3C)c1	–	–	–	–	–	–
CCOc1cccc(-c2nnc3sc(-c4cc(OC)c(OC)cc4OC)nn23)c1	–	–	–	–	–	–
CC(=O)OC(C(=O)NC1CCCCC1)c1ccc(C)cc1 (stereo unspecified)	–	–	32	–	–	–
COC(=O)C1=C(NC(=O)c2ccc(C)c(C)c2)CCS1	–	–	–	–	–	–
Cc1cc(C(=O)CSc2nnc(-c3ccccc3)n2-c2ccccc2)c(C)n1-c1ncn[nH]1	–	–	–	90	–	–
COc1ccc(CC(=O)Nc2cccc(-c3nnc(-c4cccc(C)c4)o3)c2)cc1OC	80	92	–	·	–	–
CCOC(=O)C1CCN(C(=O)COc2ccc(S(=O)(=O)NC(C)(C)C)cc2)CC1	–	–	–	·	–	–
CN1C(=O)C2(C(C#N)=C(N)Oc3c2oc(CO)cc3=O)c2ccccc21 (stereo unspecified)	–	–	–	·	–	–
CCN(CC)CCCNC(=O)N[C@@H](Cc1ccccc1)C(=O)O	–	–	–	–	–	–
CC1CCCCC1NC(=O)Cn1ncc2ccccc21 (stereo unspecified)	–	–	–	–	–	–
SMILES	HTR1E antagonist	5-HT1A blocker	HTR1E agonist	S1P1 ag-PAM	S1P3 agonist	5HT1a ag
COc1ccc(-c2nc3cc(NC(=O)Cc4ccc(OC)c(OC)c4)ccc3o2)cc1	–	–	–	81	–	–
CCc1ccc(S(=O)(=O)NCCc2csc(-c3ccccc3)n2)s1	–	–	–	65	–	–
O=C(C1Cc2ccccc2CN1S(=O)(=O)c1cccs1)N1CCCCCC1 (stereo unspecified)	–	–	–	–	–	–
Nc1c(NCc2ccccc2F)c(=O)[nH]c(=O)n1Cc1ccccc1	–	–	–	·	·	81
Cc1ccc(/C=c2/sc3nnc(-c4ccccc4Cl)n3c2=O)o1	–	45.5	–	–	–	–
CC(NC(=O)CCC(=O)NC(C)C1COc2ccccc2O1)C1COc2ccccc2O1 (stereo unspecified)	–	–	–	–	–	–
CCOc1cc(C2/C(=C(/O)c3ccc(OC(C)C)cc3)C(=O)C(=O)N2CCCOC)ccc1O (stereo unspecified)	–	–	–	–	–	–
COc1cc2c(cc1OC)-c1cc(N3CCCCCC3)nc(=O)n1CC2	41	–	–	–	–	–
O=C(NCCCN1CCN(c2cccc(Cl)c2)CC1)c1ccc(N2CCCC2=O)cc1	–	46	–	·	·	–
O=C(CCCn1c(=S)[nH]c2cc3c(cc2c1=O)OCO3)N1CCc2ccccc2C1	–	–	–	·	·	–
COC(=O)C1=[N+]([O-])OC(C(=O)OC)C1c1c[nH]c2ccccc12 (stereo unspecified)	–	–	–	–	–	–
Cn1c(C(=O)NCCCN2CCN(c3ccccc3F)CC2)cc2c(=O)n(C)c3ccccc3c21	–	72.6	18.3	–	–	–
CCCCOc1ccc(C(=O)Nc2ccc(N3CCN(C)CC3)cc2)cc1	–	–	15	–	–	–
Cc1ccccc1S(=O)(=O)Nc1nc2ccccc2nc1N1CCOCC1	–	–	–	–	–	–
CC(C)OC(=O)CSc1nnc(-c2cccnc2)n1N	29	–	–	–	–	–
COC(=O)c1cc(-c2c(C)oc3cc(O)ccc3c2=O)c(C)o1	–	–	–	–	–	51
COC(=O)NCc1cccc(CNC(=O)OC)c1	–	–	–	–	–	–
CCOC(=O)C1CCCN(C(=O)c2sc3nc(-c4ccc(OC)cc4)cn3c2C)C1 (stereo unspecified)	–	–	–	–	–	–
O=C(O)Cn1nnnc1SCC(=O)Nc1ccc(OC(F)(F)F)cc1	–	–	–	–	–	–
CCn1ncc(C2=NOC(C(=O)NCc3ccccc3)C2)c1C (stereo unspecified)	36.7	–	–	–	–	–
O=C(Nc1ccc(-c2nc3ncccc3o2)cc1)c1ccc(Br)o1	62	–	–	·	–	–
COc1cccc(-n2c(C)c(C(C)=O)c(C(C)=O)c2C)c1	–	–	–	–	–	–
COC(=O)c1cc(OC)c(OC)cc1NC(=O)C1CCC(=O)N1S(=O)(=O)c1ccc(C)cc1 (stereo unspecified)	36	–	–	–	–	–
COc1cc(-c2nnc3sc(C4CCCCC4)nn23)cc(OC)c1OC	40	–	–	–	–	–
COc1cc(OC)c(-c2nn3c(C4CCCCC4)nnc3s2)cc1OC	33	–	–	–	–	–
COc1ccc(CSc2nnc3n(C)c(=O)c4c5c(sc4n23)CCCC5)cc1	–	·	–	–	–	–
CCC(=O)N1CCN(c2ccc(NC(=O)c3cc4ccccc4o3)cc2Cl)CC1	36	–	–	·	–	–
COCCN1CCN(c2c(C)c(C)nc3cc(-c4cccc(OC)c4)nn23)CC1	–	–	–	·	·	–
O=C(O)c1cc(Cl)c2ccccc2c1O	–	–	–	–	–	–

Source: PubChem
